Only some compounds are listed: those with a hit (about 2.2% of all), similar ones and a draw of the others.
Yeast superoxide – reduction of superoxide in aged yeast, primary screen, HTS; S. cerevisiae aged cells, superoxide DHE fluorescence; active compounds read low; superoxide response (% of plate mean), % at 10 µM; 0.18% of 330,000 active; AID 2690, 2010;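 active means superoxide response under a set limit, about three screen SD below normal, cut at about 65% in these data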;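 further: yeast aged for seven days with compound at 30 °C before DHE staining; 100% = average MFI of all compound-treated wells on the plate with controls excluded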
PHOSPHO1 block – PubChem AID 1565; Phosphoethanolamine/phosphocholine phosphatase (Homo sapiens), Q8TCT1; recombinant PHOSPHO1, absorbance phosphatase assay; inhibition, % at 13.3 µM; 1.1% of 290,000 active; in the data active means inhibition above about 60%
Target sequence (Q8TCT1 whole entry, looked up): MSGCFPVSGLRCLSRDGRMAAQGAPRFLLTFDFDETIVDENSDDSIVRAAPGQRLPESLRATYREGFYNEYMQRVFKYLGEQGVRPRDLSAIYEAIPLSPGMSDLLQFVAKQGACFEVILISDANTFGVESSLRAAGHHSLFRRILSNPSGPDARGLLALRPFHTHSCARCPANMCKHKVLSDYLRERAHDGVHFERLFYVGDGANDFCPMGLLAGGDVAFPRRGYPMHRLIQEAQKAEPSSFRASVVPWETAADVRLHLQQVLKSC
VIM-2 inh – VIM-2 metallo-beta-lactamase inhibitors, primary screen, biochemical, epi-absorbance readout, Pseudomonas aeruginosa enzyme. 0.89% of 290,000 active. inhibition, % at 5.6 µM. purified VIM-2, nitrocefin hydrolysis, epi-absorbance fluorescence;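 active means inhibition above the mean of all tested compounds plus 3 SD, cutoff set per screening run, cut at about 7.5% in these data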;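 further: red hydrolysis product quenches plate fluorescence so inhibitors raise well fluorescence; 0% = enzyme with DMSO and 100% = DMSO without enzyme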
IMP-1 inh-1 – IMP-1 metallo-beta-lactamase inhibitors, primary screen, biochemical, epi-absorbance readout, Pseudomonas aeruginosa enzyme. metallo-beta-lactamase IMP-1 (Pseudomonas aeruginosa). purified IMP-1, nitrocefin hydrolysis, epi-absorbance fluorescence. inhibition, % at 5.6 µM. 0.45% of 290,000 active. AID 1556, 2009;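 active means inhibition above the mean plus 3 SD of all compounds in the same screening run, cut at about 4.5% in these data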;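 further: 0% = IMP-1 with DMSO and 100% = DMSO wells lacking enzyme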
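Assay system: purified IMP-1; Quantity: IMP-1 0.2 nM before substrate addition; Medium: HEPES buffer pH 7.1 with ZnSO4 and Brij 35; Incubation: 15 min enzyme–compound preincubation, then 25 min nitrocefin reaction, 25 °C; Signal: fluorescence quenching readout, ex 480/em 530 nm; Controls: DMSO with and without IMP-1; Repeats: singlicate testing.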
PvdQ inh – P. aeruginosa PvdQ acylase inhibitors, primary screen, biochemical, fluorescence, plate reader and imaging, single point; PvdQ acylase [Pseudomonas aeruginosa LESB58]; inhibition, % at 10 µM; 0.063% of 340,000 active; purified PvdQ acylase; in the data active means inhibition above about 30%, passing the limit was not always enough;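 further: 0% = vehicle neutral wells and 100% = reference inhibitor wells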
IMP-1 inh-2 – IMP-1 metallo-beta-lactamase inhibitors, confirmation, selectivity assay for selective VIM-2 inhibitor project, biochemical, epi-absorbance readout, triplicate; purified IMP-1, nitrocefin hydrolysis, epi-absorbance fluorescence; shares compounds with VIM-2 inh; inhibition, % at 5.6 µM; 1,300 tested, under 10 active; call rule not given here;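 further: 0% = enzyme with vehicle and 100% = vehicle without enzyme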
VIM-2 FRET inh – VIM-2 inhibitors in FRET format, confirmation, artefact control for selective VIM-2 inhibitor project, biochemical, epi-absorbance artifact exclusion | shares compounds with VIM-2 inh | purified VIM-2, CCF2 FRET substrate hydrolysis | inhibition, % at 5.6 µM | 23% of 1,300 active;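 active means inhibition above the mean of all tested compounds plus 3 SD, cut at about 19% in these data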;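 further: 0% = VIM-2 plus DMSO and 100% = no enzyme wells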
TEM-1 inh – TEM-1 serine beta-lactamase inhibitors, counter-screen for VIM-2 inhibitor project, biochemical, epi-absorbance, HTS; shares compounds with VIM-2 inh; Purified TEM-1, nitrocefin hydrolysis, epi-absorbance fluorescence; inhibition, % at 5.6 µM; 3% of 1,300 active;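 active means inhibition above that campaign's mean inhibition plus 3 SD, cut at about 0.46% in these data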;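 further: 0% = TEM-1 with DMSO and 100% = TEM-1 with 100 µM potassium clavulanate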
VIM-2 confirm 2 – VIM-2 metallo-beta-lactamase inhibitors, confirmation, biochemical, epi-absorbance, hits shared with IMP-1 screen; shares compounds with VIM-2 inh; purified VIM-2, nitrocefin hydrolysis; inhibition, % at 5.6 µM; 96% of 1,300 active;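 active means inhibition of the VIM-2 beta-lactamase enzyme above about 11% from the earlier first-round screen, limit read from the data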;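 further: 0% = VIM-2 with DMSO and 100% = buffer wells without enzyme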
* hit, by the source's call.

For Cc1c(OCC(=O)Nc2cccnc2)ccc2c3c(c(=O)oc12)CCC3 the results were Yeast superoxide 75, PHOSPHO1 block 17, VIM-2 inh 24*, IMP-1 inh-1 -2, PvdQ inh -8, IMP-1 inh-2 -4, VIM-2 FRET inh -1, TEM-1 inh -16 and VIM-2 confirm 2 35*.
Screening CCCc1cc(=O)oc2cc(C)cc(OCC(=O)NCc3ccccn3)c12 returned Yeast superoxide 94, PHOSPHO1 block 27, VIM-2 inh -2, IMP-1 inh-1 -1 and PvdQ inh -8.
For Cc1c(C)c2cc(Cl)c(OCC(=O)NC3CC(C)(C)NC(C)(C)C3)cc2oc1=O the results were Yeast superoxide 111, PHOSPHO1 block 41, VIM-2 inh 16*, IMP-1 inh-1 -1, PvdQ inh -6, IMP-1 inh-2 -3, VIM-2 FRET inh 3, TEM-1 inh -5 and VIM-2 confirm 2 22*.
Cc1c(OC(C)C(=O)NCC2CCC(C(=O)O)CC2)ccc2c3c(c(=O)oc12)CCCC3 (configuration not stated) was read as Yeast superoxide 92, PHOSPHO1 block 20, VIM-2 inh -2, IMP-1 inh-1 -4 and PvdQ inh -16.
Screening Cc1ccccc1NC(=O)c1ccc(NC(=O)C2CCCO2)cc1 (configuration not stated) returned Yeast superoxide 97, PHOSPHO1 block 7, VIM-2 inh -3, IMP-1 inh-1 -4 and PvdQ inh -14.
For COc1cccc(-c2coc3c(C)c4oc(=O)c(CC(=O)O)c(C)c4cc23)c1 the results were Yeast superoxide 107, PHOSPHO1 block 48, VIM-2 inh 16*, IMP-1 inh-1 1, PvdQ inh -12, IMP-1 inh-2 2, VIM-2 FRET inh 3, TEM-1 inh -6 and VIM-2 confirm 2 30*.
For CCc1cc(=O)oc2c(C)c(OCC(=O)NCCCN3CCOCC3)ccc12 the results were Yeast superoxide 92, PHOSPHO1 block 41, VIM-2 inh 7, IMP-1 inh-1 -4 and PvdQ inh 2.
`Cc1c(OCC(=O)NCCCN2CCOCC2)ccc2c3c(c(=O)oc12)CCCC3` gave Yeast superoxide 99, PHOSPHO1 block 22, VIM-2 inh 13*, IMP-1 inh-1 -2, PvdQ inh -5, IMP-1 inh-2 -3, VIM-2 FRET inh -6, TEM-1 inh -8 and VIM-2 confirm 2 22*.
For O=C(NC(=S)Nc1ccccc1N1CCCC1)c1cccc(F)c1 the results were Yeast superoxide 97, PHOSPHO1 block -109, VIM-2 inh 13*, IMP-1 inh-1 -2, PvdQ inh -6, IMP-1 inh-2 -4, VIM-2 FRET inh 19*, TEM-1 inh -9 and VIM-2 confirm 2 6.
For CC1(C(=O)NC(=S)NNC(=O)c2ccncc2)CCCCC1 the results were Yeast superoxide 102, PHOSPHO1 block -9, VIM-2 inh -2, IMP-1 inh-1 -1 and PvdQ inh -10.
For C=C(C1=CCN(S(=O)(=O)C(C)(C)C)[C@@H]1CCO)c1ccccc1 the results were PvdQ inh -1.
Screening Cc1c(OCC(=O)NCCCn2ccnc2)ccc2c3c(c(=O)oc12)CCC3 returned Yeast superoxide 93, PHOSPHO1 block 10, VIM-2 inh 48*, IMP-1 inh-1 -1, PvdQ inh -14, IMP-1 inh-2 -3, VIM-2 FRET inh -8, TEM-1 inh -13 and VIM-2 confirm 2 58*.

Source: PubChem (several laboratories)
